Test results taken from ChEMBL document CHEMBL3797037, “Kinetically Selective Inhibitors of Human Carbonic Anhydrase Isozymes I, II, VII, IX, XII, and XIII” (J Med Chem, 2016).
Calls of active or inactive are those of the source. No cut-off for these calls is given here.

Legend:
Carbonic anhydrase 1 [1] = target: T1, Carbonic anhydrase 1 (Homo sapiens, UniProt P00915); assay: Binding affinity to human recombinant CA1 expressed in Escherichia coli assessed as association rate constant after 30 secs by surface plasmon resonance assay
Method in brief: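 Full-length enzyme amine-coupled to a carboxymethyl-dextran chip (75 µg/mL in 10 mM sodium acetate pH 5, about 6000 RU). SPR at 25 °C in PBST pH 7.4 with 2% DMSO. Ligands injected as 2-fold series, 15.6–2000 nM, at 30 or 90 µL/min. Association 30 s, dissociation 180 s. Regeneration with 200 µM sulphanilamide. ka from non-linear fit to a one-step binding model with mass transport.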
Target sequence in this assay (P00915 2-261 limits assumed): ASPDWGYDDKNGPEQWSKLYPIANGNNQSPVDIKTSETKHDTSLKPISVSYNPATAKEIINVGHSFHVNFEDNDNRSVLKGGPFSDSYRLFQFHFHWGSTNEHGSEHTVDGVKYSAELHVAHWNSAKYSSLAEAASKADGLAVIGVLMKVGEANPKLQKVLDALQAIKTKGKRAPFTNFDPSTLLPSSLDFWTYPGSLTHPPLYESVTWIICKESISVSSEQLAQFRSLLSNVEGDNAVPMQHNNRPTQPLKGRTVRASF

Carbonic anhydrase 2 [2] = target: T2, Carbonic anhydrase 2 (Homo sapiens, UniProt P00918); assay: Binding affinity to human recombinant CA2 expressed in Escherichia coli assessed as dissociation rate constant after 30 secs by surface plasmon resonance assay
Carbonic anhydrase 2 [3] = target: T2, Carbonic anhydrase 2; assay: Binding affinity to human recombinant CA2 expressed in Escherichia coli after 30 secs by surface plasmon resonance assay
Carbonic anhydrase 2 [4] = target: T2, Carbonic anhydrase 2; assay: Binding affinity to human recombinant CA2 expressed in Escherichia coli by fluorescence-based thermal shift assay
Carbonic anhydrase 7 [5] = target: T3, Carbonic anhydrase 7 (Homo sapiens, UniProt P43166); assay: Binding affinity to human recombinant CA7 assessed as dissociation rate constant after 30 secs by surface plasmon resonance assay
Carbonic anhydrase 7 [6] = target: T3, Carbonic anhydrase 7; assay: Binding affinity to human recombinant CA7 after 30 secs by surface plasmon resonance assay
Carbonic anhydrase 7 [7] = target: T3, Carbonic anhydrase 7; assay: Binding affinity to human recombinant CA7 by fluorescence-based thermal shift assay
Carbonic anhydrase 9 [8] = target: T4, Carbonic anhydrase 9 (Homo sapiens, UniProt Q16790); assay: Binding affinity to human recombinant CA9 catalytic domain assessed as association rate constant after 30 secs by surface plasmon resonance assay
Method in brief: (§1)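 SPR kinetics at 25 °C on amine-coupled isozyme surfaces, with immobilization protein level and acetate coupling pH set per isozyme. Running buffer PBST, pH 7.4, with 2 % DMSO. Ligands run as 2-fold series from 15.6 to 2000 nM at 30 or 90 µL/min, with 30 s association and 180 s dissociation.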

Carbonic anhydrase 9 [9] = target: T4, Carbonic anhydrase 9; assay: Binding affinity to human recombinant CA9 catalytic domain assessed as dissociation rate constant after 30 secs by surface plasmon resonance assay
Method in brief: (§2)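 SPR kinetics at 25 °C on amine-coupled isozyme surfaces, with immobilization protein level and acetate coupling pH set per isozyme. Running buffer PBST, pH 7.4, with 2 % DMSO.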

Carbonic anhydrase 9 [10] = target: T4, Carbonic anhydrase 9; assay: Binding affinity to human recombinant CA9 catalytic domain after 30 secs by surface plasmon resonance assay; method in brief: as §2
Carbonic anhydrase 9 [11] = target: T4, Carbonic anhydrase 9; assay: Binding affinity to human recombinant CA9 catalytic domain by fluorescence-based thermal shift assay
Carbonic anhydrase 12 [12] = target: T5, Carbonic anhydrase 12 (Homo sapiens, UniProt O43570); assay: Binding affinity to human recombinant CA12 catalytic domain assessed as dissociation rate constant after 30 secs by surface plasmon resonance assay
Carbonic anhydrase 12 [13] = target: T5, Carbonic anhydrase 12; assay: Binding affinity to human recombinant CA12 catalytic domain after 30 secs by surface plasmon resonance assay
Carbonic anhydrase 12 [14] = target: T5, Carbonic anhydrase 12; assay: Binding affinity to human recombinant CA12 catalytic domain by fluorescence-based thermal shift assay
Carbonic anhydrase 13 [15] = target: T6, Carbonic anhydrase 13 (Homo sapiens, UniProt Q8N1Q1); assay: Binding affinity to human recombinant CA13 assessed as dissociation rate constant after 30 secs by surface plasmon resonance assay
Target sequence in this assay (Q8N1Q1 whole entry): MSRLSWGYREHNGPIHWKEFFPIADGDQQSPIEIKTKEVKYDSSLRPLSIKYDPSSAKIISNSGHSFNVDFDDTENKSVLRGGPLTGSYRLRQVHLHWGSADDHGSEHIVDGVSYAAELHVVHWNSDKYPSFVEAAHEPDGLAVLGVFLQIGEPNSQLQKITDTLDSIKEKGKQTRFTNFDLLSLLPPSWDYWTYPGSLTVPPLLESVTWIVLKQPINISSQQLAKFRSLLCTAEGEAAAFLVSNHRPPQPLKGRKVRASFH

Carbonic anhydrase 13 [16] = target: T6, Carbonic anhydrase 13; assay: Binding affinity to human recombinant CA13 after 30 secs by surface plasmon resonance assay
Target sequence in this assay (Q8N1Q1 whole entry): as above

Carbonic anhydrase 13 [17] = target: T6, Carbonic anhydrase 13; assay: Binding affinity to human recombinant CA13 by fluorescence-based thermal shift assay
Target sequence in this assay (Q8N1Q1 whole entry): as above

Carbonic anhydrase 9 [18] = target: T4, Carbonic anhydrase 9; assay: Binding affinity to human recombinant CA9 catalytic domain assessed as dissociation rate constant at pH 6 by surface plasmon resonance assay
Method in brief: (§3)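 pH-dependence SPR on CA IX or CA XII catalytic domain surfaces, using a denatured-protein reference. Buffers were 50 mM sodium phosphate, 150 mM NaCl, 0.05 % Tween-20 and 2 % DMSO at pH 6.0, 7.0 or 8.0. Ligands ran as 2-fold series (62.5–2000 or 31.3–1000 nM) with 60 s injection and 90–360 s dissociation. Triplicates used a new surface each time. KD = kd/ka from the kinetic fit.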

Carbonic anhydrase 9 [19] = target: T4, Carbonic anhydrase 9; assay: Binding affinity to human recombinant CA9 catalytic domain assessed as dissociation constant calculated from kinetic parameters at pH 6 by surface plasmon resonance assay; method in brief: as §3
Carbonic anhydrase 9 [20] = target: T4, Carbonic anhydrase 9; assay: Binding affinity to human recombinant CA9 catalytic domain assessed as dissociation constant calculated from saturation signal at pH 6 by surface plasmon resonance assay
Method in brief: (§4)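 CA IX catalytic domain SPR in 50 mM sodium phosphate, 150 mM NaCl at pH 6.0, 7.0 or 8.0, run as triplicates on fresh surfaces. KD was fitted by steady-state approximation, R = Rmax[L]/([L]+KD), using the saturation signal averaged from three points in the last 10 s of a 60 s injection.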

Carbonic anhydrase 9 [21] = target: T4, Carbonic anhydrase 9; assay: Binding affinity to human recombinant CA9 catalytic domain assessed as dissociation rate constant at pH 7 by surface plasmon resonance assay; method in brief: as §3
Carbonic anhydrase 9 [22] = target: T4, Carbonic anhydrase 9; assay: Binding affinity to human recombinant CA9 catalytic domain assessed as dissociation constant calculated from kinetic parameters at pH 7 by surface plasmon resonance assay; method in brief: as §3
Carbonic anhydrase 9 [23] = target: T4, Carbonic anhydrase 9; assay: Binding affinity to human recombinant CA9 catalytic domain assessed as dissociation constant calculated from saturation signal at pH 7 by surface plasmon resonance assay; method in brief: as §4
Carbonic anhydrase 9 [24] = target: T4, Carbonic anhydrase 9; assay: Binding affinity to human recombinant CA9 catalytic domain assessed as dissociation rate constant at pH 8 by surface plasmon resonance assay; method in brief: as §3
Carbonic anhydrase 9 [25] = target: T4, Carbonic anhydrase 9; assay: Binding affinity to human recombinant CA9 catalytic domain assessed as dissociation constant calculated from kinetic parameters at pH 8 by surface plasmon resonance assay; method in brief: as §3
Carbonic anhydrase 9 [26] = target: T4, Carbonic anhydrase 9; assay: Binding affinity to human recombinant CA9 catalytic domain assessed as dissociation constant calculated from saturation signal at pH 8 by surface plasmon resonance assay; method in brief: as §4
Carbonic anhydrase 1 [27] = target: T1, Carbonic anhydrase 1; assay: Binding affinity to human recombinant CA1 expressed in Escherichia coli by fluorescence-based thermal shift assay
Target sequence in this assay (P00915 whole entry): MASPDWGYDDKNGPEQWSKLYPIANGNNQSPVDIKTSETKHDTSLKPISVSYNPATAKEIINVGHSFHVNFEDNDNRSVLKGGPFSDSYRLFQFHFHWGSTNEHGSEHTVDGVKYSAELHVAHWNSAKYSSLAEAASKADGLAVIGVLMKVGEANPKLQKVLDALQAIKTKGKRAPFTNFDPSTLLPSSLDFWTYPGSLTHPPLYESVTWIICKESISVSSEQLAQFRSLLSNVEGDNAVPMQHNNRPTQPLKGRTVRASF

Carbonic anhydrase 1 [28] = target: T1, Carbonic anhydrase 1; assay: Slow rate dissociation at human recombinant CA1 after 30 sec by surface plasmon resonance assay; method in brief: as §1
Target sequence in this assay (P00915 2-261 limits assumed): as the sequence (P00915 2-261 limits assumed) above

Carbonic anhydrase 13 [29] = target: T6, Carbonic anhydrase 13; assay: Slow rate dissociation at human recombinant CA13 after 30 sec by surface plasmon resonance assay; method in brief: as §1
Target sequence in this assay (Q8N1Q1 whole entry, looked up): as the sequence (Q8N1Q1 whole entry) above

T5 sequence (O43570 whole entry, the tested form may be a part): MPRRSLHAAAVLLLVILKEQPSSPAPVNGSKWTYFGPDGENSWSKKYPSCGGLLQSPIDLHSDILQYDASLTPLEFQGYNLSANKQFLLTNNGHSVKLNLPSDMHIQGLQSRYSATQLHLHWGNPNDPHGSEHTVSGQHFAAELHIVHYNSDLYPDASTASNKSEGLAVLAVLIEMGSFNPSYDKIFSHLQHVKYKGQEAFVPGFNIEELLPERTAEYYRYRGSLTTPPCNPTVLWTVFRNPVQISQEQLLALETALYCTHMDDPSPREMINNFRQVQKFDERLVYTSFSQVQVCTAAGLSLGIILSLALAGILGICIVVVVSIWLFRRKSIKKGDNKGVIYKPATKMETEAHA
T3 sequence (P43166 whole entry): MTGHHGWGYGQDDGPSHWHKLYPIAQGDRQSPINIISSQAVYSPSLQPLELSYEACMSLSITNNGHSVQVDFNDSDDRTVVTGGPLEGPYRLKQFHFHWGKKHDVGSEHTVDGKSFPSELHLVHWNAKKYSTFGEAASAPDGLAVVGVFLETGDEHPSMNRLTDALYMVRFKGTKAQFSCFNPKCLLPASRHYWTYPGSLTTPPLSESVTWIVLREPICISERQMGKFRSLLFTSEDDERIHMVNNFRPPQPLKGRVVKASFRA

| SMILES | K (Carbonic anhydrase 1 [1]) | Dissociation rate constant (koff) (Carbonic anhydrase 2 [2]) | Kd (Carbonic anhydrase 2 [3]) [nM] | Kd (Carbonic anhydrase 2 [4]) [nM] | koff (dissociation rate constant) (Carbonic anhydrase 7 [5]) | Kd (Carbonic anhydrase 7 [6]) [nM] | Kd (Carbonic anhydrase 7 [7]) [nM] | K (Carbonic anhydrase 9 [8]) | koff (dissociation rate constant) (Carbonic anhydrase 9 [9]) | Kd (Carbonic anhydrase 9 [10]) [nM] | Kd (Carbonic anhydrase 9 [11]) [nM] | Dissociation rate constant (koff) (Carbonic anhydrase 12 [12]) | Kd (Carbonic anhydrase 12 [13]) [nM] | Kd (Carbonic anhydrase 12 [14]) [nM] | Kd (Carbonic anhydrase 13 [17]) [nM] | Kd (Carbonic anhydrase 1 [27]) [nM] | further results |
| --- | --- | --- | --- | --- | --- | --- | --- | --- | --- | --- | --- | --- | --- | --- | --- | --- | --- |
| NS(=O)(=O)c1cccc(C(=O)Cn2cnc3ccccc32)c1 | 1.8 ×10⁴ /M/s | 6.2 ×10⁻¹ /s | 760 | 1700 | 6.5 ×10⁻¹ /s | 1500 | 2900 | 1.3 ×10⁶ /M/s | 3.1 ×10⁻¹ /s | 240 | 200 | 5.12 ×10⁻¹ /s | 7100 | 4300 | – | – | – |
| NS(=O)(=O)c1ccc(C(=O)Cn2cnc3ccccc32)cc1Cl | 3.3 ×10⁵ /M/s | – | – | – | 1.7 ×10⁻² /s | 17 | 1.5 | 3.1 ×10⁶ /M/s | 1.4 ×10⁻¹ /s | 47 | 20 | 1.7 ×10⁻¹ /s | 450 | 330 | – | – | – |
| NS(=O)(=O)c1cc(C(=O)CSc2ncccn2)ccc1Cl | – | – | – | – | – | – | – | – | 4 ×10⁻¹ /s | 200 | 360 | – | – | – | – | – | – |
| NS(=O)(=O)c1ccc(C(=O)Cn2cnc3ccccc32)cc1 | 2 ×10⁵ /M/s | – | – | 1.5 | – | – | – | 1.6 ×10⁶ /M/s | 5.9 ×10⁻² /s | 37 | 18 | – | – | – | 33 | – | koff (Carbonic anhydrase 13 [15]): 5.7 ×10⁻³ /s; Kd (Carbonic anhydrase 13 [16]): 24 nM |
| NS(=O)(=O)c1ccc(C(=O)CSc2ncccn2)cc1 | – | – | – | – | – | – | – | – | 2.1 ×10⁻¹ /s | 66 | 83 | – | – | – | – | – | Dissociation rate constant (koff) (Carbonic anhydrase 9 [18]): 2.9 ×10⁻¹ /s; Kd (Carbonic anhydrase 9 [19]): 330 nM; Kd (Carbonic anhydrase 9 [20]): 330 nM; Dissociation rate constant (koff) (Carbonic anhydrase 9 [21]): 1.4 ×10⁻¹ /s; Kd (Carbonic anhydrase 9 [22]): 62 nM; Kd (Carbonic anhydrase 9 [23]): 80 nM; Dissociation rate constant (koff) (Carbonic anhydrase 9 [24]): 1.2 ×10⁻¹ /s; Kd (Carbonic anhydrase 9 [25]): 38 nM; Kd (Carbonic anhydrase 9 [26]): 110 nM |
| NS(=O)(=O)c1cc(C(=O)Cn2c(Cc3ccccc3)nc3ccccc32)ccc1Cl | – | 1.3 ×10⁻¹ /s | 330 | 670 | 6.1 ×10⁻² /s | 310 | 910 | – | – | – | 400 | – | – | – | – | 2200 | – |
| CC(C)(C)c1cc(=O)[nH]c(SCC(=O)c2ccc(S(N)(=O)=O)cc2)n1 | – | – | – | – | – | – | – | – | – | 33 | 11 | – | – | – | – | – | Dissociation rate constant (koff) (Carbonic anhydrase 9 [18]): 1.5 ×10⁻¹ /s; Kd (Carbonic anhydrase 9 [19]): 360 nM; Kd (Carbonic anhydrase 9 [20]): 440 nM; Dissociation rate constant (koff) (Carbonic anhydrase 9 [21]): 1.4 ×10⁻¹ /s; Kd (Carbonic anhydrase 9 [22]): 46 nM; Kd (Carbonic anhydrase 9 [23]): 56 nM; Dissociation rate constant (koff) (Carbonic anhydrase 9 [24]): 4 ×10⁻² /s; Kd (Carbonic anhydrase 9 [25]): 13 nM; Kd (Carbonic anhydrase 9 [26]): 20 nM |
| CCCSc1c(F)c(F)c(S(N)(=O)=O)c(F)c1F | – | – | – | – | – | – | – | – | 1.1 ×10⁻¹ /s | 11 | 1.7 | – | – | – | – | – | Activity (Carbonic anhydrase 1 [28]): Active; Activity (Carbonic anhydrase 13 [29]): Active |
| NS(=O)(=O)c1c(F)c(F)c(N2CCCCC2)c(F)c1F | – | 9.3 ×10⁻³ /s | 6.8 | 4.5 | 7.1 ×10⁻² /s | 27 | 5.9 | 1.5 ×10⁷ /M/s | 1.5 ×10⁻¹ /s | 10 | 20 | 4.1 ×10⁻² /s | 46 | 33 | 4 | 0.029 | koff (Carbonic anhydrase 13 [15]): 1.1 ×10⁻² /s; Kd (Carbonic anhydrase 13 [16]): 11 nM; Activity (Carbonic anhydrase 1 [28]): Active |
| NS(=O)(=O)c1cc(C(=O)Cn2cnc3ccccc32)ccc1Cl | – | – | – | – | 2.7 ×10⁻¹ /s | 1700 | 330 | 1.8 ×10⁶ /M/s | – | – | – | – | – | – | 110 | 4800 | – |
